Experimental data as given in ChEMBL document CHEMBL4406854, “Synthesis and in-vitro anti-HIV-1 evaluation of novel pyrazolo[4,3-c]pyridin-4-one derivatives” (Eur J Med Chem, 2019).
Active and inactive are the calls of the source. The rule behind the calls is not given here.

What was measured:
[1] = system: Human immunodeficiency virus 1; experiment: Antiviral activity against HIV1 VB59 infected in human TZM-bl cells incubated for 48 hrs by bright Glo-luciferase reporter gene assay; type: functional, organism-based; settings: Human immunodeficiency virus 1, VB59, TZM-bl
Summary of the method: (§1)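 TZM-bl cells (10^4/well, seeded the day before) were infected with pre-titrated HIV-1 VB59 or UG070 stocks for 2 h. Serial two-fold dilutions at sub-toxic concentrations were then added, with AZT as control, for 48 h. Britelite plus luciferase substrate was added and RLU measured. IC50 was derived from percent inhibition against infected untreated and uninfected controls.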

[2] = Cytotoxicity against human TZM-bl cells assessed as reduction in cell viability incubated for 48 hrs by MTT assay; type: cell-based
Summary of the method: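 TZM-bl cells (10^4/well) were seeded overnight at 37 °C in humidified 5% CO2. Serial two-fold dilutions were added, with AZT as control, for 48 h. Viability was read by MTT, and CC50 (concentration leaving 50% of cells viable) was obtained by non-linear regression.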

[3] = Therapeutic index, ratio of CC50 for human TZM-bl cells to IC50 for antiviral activity against HIV1 VB59 infected in human TZM-bl cells; type: toxicity, cell-based; settings: read-out: Ratio CC50/IC50
Summary of the method: (§2)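 TI = CC50/IC50. CC50 came from 48 h MTT viability of TZM-bl cells. IC50 came from 48 h luciferase read-out in TZM-bl cells infected for 2 h with HIV-1 UG070 or VB59 and then treated with two-fold dilutions at sub-toxic concentrations.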

[4] = Cytotoxicity against human PBMC cells assessed as reduction in cell viability incubated for 5 days by MTT assay; type: cell-based
Summary of the method: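 PBMCs (0.2×10^6 cells/well) were activated with PHA-p (5 µg/mL) and IL-2 (5 U/mL) and exposed to serial two-fold compound dilutions at 37 °C, 5% CO2, for 5 days. Viability was measured by MTT and CC50 calculated.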

[5] = system: Human immunodeficiency virus 1; experiment: Antiviral activity against HIV1 NL4.3 infected in human TZM-bl cells measured upto 3 hrs by bright Glo-luciferase reporter gene assay; type: functional, organism-based
Summary of the method: (§3)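 Time-of-addition: TZM-bl cells seeded at 10^4 cells/well and incubated overnight, then infected with HIV-1 NL4.3 (400 TCID50) in complete DMEM containing […] DEAE-dextran. Compounds and reference antiretrovirals were applied at five times their IC50 at 0, 1, 2, 3, 4, 6, 8, 10, 18 and 24 h post infection. Luciferase (RLU) was read 48 h post infection, in triplicate, as mean±SD.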

[6] = Therapeutic index, ratio of CC50 for human TZM-bl cells to IC50 for antiviral activity against HIV1 UG070 infected in human TZM-bl cells; type: toxicity, cell-based; settings: read-out: Ratio CC50/IC50; summary of the method: as §2
[7] = system: Human immunodeficiency virus 1; experiment: Antiviral activity against HIV1 NL4.3 infected in human TZM-bl cells measured upto 10 hrs by bright Glo-luciferase reporter gene assay; type: functional, organism-based; summary of the method: as §3
[8] = system: Human immunodeficiency virus 1; experiment: Antiviral activity against HIV1 VB51 infected in human PBMC cells incubated for 5 days by bright Glo-luciferase reporter gene assay; type: functional, organism-based; settings: Human immunodeficiency virus 1, VB51, 120 h
Summary of the method: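 PBMCs (0.2×10^6 cells/well) were activated with PHA-p (5µg/mL) and IL-2 (5U/mL). Sub-toxic concentrations, chosen from a 5-day MTT CC50 at 37 °C in 5% CO2, were used against R5-tropic HIV-1 VB51.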

[9] = Therapeutic index, ratio of CC50 for human TZM-bl cells to IC50 for antiviral activity against HIV1 92/BR/018 infected in human TZM-bl cells; type: toxicity, cell-based; settings: read-out: Ratio CC50/IC50
Summary of the method: (§4)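 TI = CC50/IC50. CC50 came from TZM-bl cells (10^4/well) exposed to serial two-fold dilutions for 48 h at 37 °C, 5% CO2, with MTT viability and non-linear regression fitting. IC50 came from TZM-bl cells infected 2 h, treated with sub-toxic two-fold dilutions for 48 h, with luciferase RLU read-out.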

[10] = system: Human immunodeficiency virus 1; experiment: Antiviral activity against HIV1 92/BR/018 infected in human TZM-bl cells incubated for 48 hrs by bright Glo-luciferase reporter gene assay; type: functional, organism-based; settings: Human immunodeficiency virus 1, 92/BR/018, TZM-bl
Summary of the method: (§5)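 TZM-bl cells (HeLa-derived, expressing CD4/CXCR4/CCR5, with an LTR-driven luciferase reporter) were seeded at 10^4 cells/well overnight. Cells were infected with pre-titrated virus for 2 h, then given serial two-fold dilutions of sub-toxic compound concentrations and incubated 48 h. Luciferase substrate was added and RLU read. IC50 was taken from percent inhibition versus infected untreated controls. NVP and AZT served as controls.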

[11] = Therapeutic index, ratio of CC50 for human TZM-bl cells to IC50 for antiviral activity against HIV1 N119 infected in human TZM-bl cells; type: toxicity, cell-based; settings: read-out: Ratio CC50/IC50; summary of the method: as §4
[12] = Therapeutic index, ratio of CC50 for human PBMC cells to IC50 for antiviral activity against HIV1 VB51 infected in human PBMC cells
[13] = system: Human immunodeficiency virus 1; experiment: Antiviral activity against HIV1 NARI-DR infected in human TZM-bl cells incubated for 48 hrs by bright Glo-luciferase reporter gene assay; type: functional, organism-based; settings: Human immunodeficiency virus 1, NARI-DR; summary of the method: as §5
[14] = system: Human immunodeficiency virus 1; experiment: Antiviral activity against HIV1 N119 infected in human TZM-bl cells incubated for 48 hrs by bright Glo-luciferase reporter gene assay; type: functional, organism-based; settings: Human immunodeficiency virus 1, N119, TZM-bl; summary of the method: as §5
[15] = system: Human immunodeficiency virus 1; experiment: Antiviral activity against HIV1 UG070 infected in human TZM-bl cells incubated for 48 hrs by bright Glo-luciferase reporter gene assay; type: functional, organism-based; settings: Human immunodeficiency virus 1, UG070, TZM-bl; summary of the method: as §1
[16] = Therapeutic index, ratio of CC50 for human TZM-bl cells to IC50 for antiviral activity against HIV1 NARI-DR infected in human TZM-bl cells; type: toxicity, cell-based; settings: read-out: Ratio CC50/IC50; summary of the method: as §4

| Compound | IC50 [1] [µM] | CC50 at 48 h [2] [µM] | selectivity ratio [3] | also measured |
| --- | --- | --- | --- | --- |
| Cc1cc2c(cnn2-c2ccc(F)c(F)c2)c(=O)[nH]1 | > 192 | 133 |  |  |
| Cc1cc2c(cnn2-c2cccc(F)c2)c(=O)[nH]1 | > 206 | 159 |  |  |
| Cc1cn([C@H]2C[C@H](N=[N+]=[N-])[C@@H](CO)O2)c(=O)[nH]c1=O [ZIDOVUDINE] |  | 872 |  | CC50 at 120 h [4]: 1070 µM |
| Cc1cc2c(cnn2-c2ccc(Cl)c(Cl)c2)c(=O)[nH]1 | > 171 | 93.5 |  |  |
| Cc1cc2c(cnn2-c2cccc(Br)c2)c(=O)[nH]1 | 139 | 72.6 | 0.52 |  |
| Cc1cc2c(cnn2-c2ccc(Cl)cc2)c(=O)[nH]1 | > 193 | 260 |  |  |
| Cc1cc2c(cnn2-c2cc(Cl)cc(Cl)c2)c(=O)[nH]1 | > 171 | 93.5 |  |  |
| Cc1cc2c(cnn2-c2ccc(C(F)(F)F)cc2)c(=O)[nH]1 | > 171 | 100 |  |  |
| Cc1cc2c(cnn2-c2cc(F)cc(F)c2)c(=O)[nH]1 | > 192 | 130 |  |  |
| Cc1cc2c(cnn2-c2ccc(C(C)(C)C)cc2)c(=O)[nH]1 | > 178 | 45.9 |  |  |
| Cc1ccnc2c1NC(=O)c1cccnc1N2C1CC1 [NEVIRAPINE] |  |  |  | IC50 [8]: 0.19 µM; selectivity ratio [9]: 1990; IC50 [10]: 0.3 µM; selectivity ratio [11]: 4.3; CC50 at 120 h [4]: 1000 µM; selectivity ratio [12]: 5280; IC50 [13]: 232 µM; IC50 [14]: 140 µM; selectivity ratio [16]: 2.6 |
| COc1cccc(-n2ncc3c(=O)[nH]c(C)cc32)c1 | 247 | 553 | 2.24 | IC50 [15]: > 196 µM |

Second part, led by results:

| IC50 [1] [µM] | Compound | CC50 at 48 h [2] [µM] | selectivity ratio [3] | also measured |
| --- | --- | --- | --- | --- |
| 138 | Cc1cc2c(cnn2-c2ccc(Br)cc2)c(=O)[nH]1 | 79.8 | 0.58 |  |
| 3.67 | Cc1cc(C)cc(-n2ncc3c(=O)[nH]c(C)cc32)c1 | 679 | 185 | Activity [5]: Active; selectivity ratio [6]: 243; Activity [7]: Active; IC50 [8]: 8.65 µM; selectivity ratio [9]: 91; IC50 [10]: 7.42 µM; selectivity ratio [11]: 210; CC50 at 120 h [4]: 592 µM; selectivity ratio [12]: 68; IC50 [13]: 2.53 µM; IC50 [14]: 3.24 µM; IC50 [15]: 2.79 µM; selectivity ratio [16]: 268 |
| 58.1 | Cc1ccc(-n2ncc3c(=O)[nH]c(C)cc32)cc1 | 383 | 6.6 | selectivity ratio [6]: 1.67; IC50 [15]: 229 µM |
| 121 | Cc1cc2c(cnn2-c2ccccc2)c(=O)[nH]1 | 708 | 5.86 | IC50 [15]: 444 µM |
| 126 | Cc1cc2c(cnn2-c2ccc(C)c(C)c2)c(=O)[nH]1 | 93.4 | 0.74 |  |
| 128 | Cc1cc2c(cnn2-c2cccc(C(F)(F)F)c2)c(=O)[nH]1 | 34.1 |  |  |
